The source made the active and inactive calls.
Columns and labels:
[1] = Oral bioavailability in Sprague-Dawley rat at 3 mg/kg by HPLC-MS method; type: ADME, organism-based; conditions: in vivo
Summary of the method: (§1)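 Male rats (330−380 g, 9−10 weeks), jugular vein cannula implanted 1 day before, fasted. 3 mg/kg given iv or orally (n = 3) in DMA/PEG400 30/70 v/v. Blood (150 μL) drawn at 0, 2, 5 (iv only), 15, 30 min and 1, 2, 4, 6, 8, 12, 24 h; plasma analysed by HPLC-MS; noncompartmental analysis.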

[2] = Tmax in Sprague-Dawley rat at 3 mg/kg, po by HPLC-MS method; type: ADME, organism-based; set-up: dose 3 mg/kg, route oral; conditions: in vivo; summary of the method: as §1
[3] = Apparent elimination half life in Sprague-Dawley rat at 3 mg/kg, po by HPLC-MS method; type: ADME, organism-based; set-up: dose 3 mg/kg, route oral; conditions: in vivo, read-out: betat1/2(app) (converted); summary of the method: as §1
[4] = Volume of distribution at steady state in Sprague-Dawley rat at 3 mg/kg, iv by HPLC-MS method; type: ADME, organism-based; set-up: dose 3 mg/kg, route intravenous; conditions: in vivo, read-out: Vdss; summary of the method: as §1
[5] = Clearance in Sprague-Dawley rat at 3 mg/kg, iv by HPLC-MS method; type: ADME, organism-based; set-up: dose 3 mg/kg, route intravenous; conditions: in vivo; summary of the method: as §1
[6] = Solubility in DMA; type: physicochemical
[7] = tested on: Transmissible gastroenteritis virus; experiment: Antiviral activity against Transmissible gastroenteritis virus infected in ST cells assessed as reduction in caspase-3 activation pre-treated before virus infection measured 16 hrs post virus infection by Western blotting; type: functional, organism-based
Summary of the method: (§2)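 ST cells pretreated with compound, then infected with TGEV. Western blot for nucleocapsid (N) protein, caspase 3 (cleavage of procaspase 3) and GAPDH at 16 hpi. Representative of at least three independent experiments.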

[8] = tested on: Transmissible gastroenteritis virus; experiment: Antiviral activity against Transmissible gastroenteritis virus infected in ST cells assessed as reduction in N-protein expression pre-treated before virus infection measured 16 hrs post virus infection by Western blotting; type: functional, organism-based; summary of the method: as §2
[9] = tested on: RAW264.7; experiment: Reduction in LPS/INFgamma-induced COX2 protein expression in mouse RAW264.7 cells incubated for 20 hrs by Western blotting; type: functional, cell-based
Summary of the method: (§3)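 LPS/IFNγ-stimulated RAW264.7 cells treated with compound for 20 h. iNOS, COX-2 and GAPDH detected by Western blot; representative of at least three independent experiments.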

[10] = tested on: RAW264.7; experiment: Reduction in LPS/INFgamma-induced iNOS protein expression in mouse RAW264.7 cells incubated for 20 hrs by Western blotting; type: functional, cell-based; summary of the method: as §3
[11] = tested on: A549; experiment: Induction of c-Jun protein accumulation in human A549 cells incubated for 24 hrs by Western blotting; type: functional, cell-based
[12] = tested on: A549; experiment: Down regulation of cyclin A2 expression in human A549 cells incubated for 24 hrs by Western blotting; type: functional, cell-based
[13] = tested on: NCI-H460; experiment: Induction of c-Jun protein accumulation in human NCI-H460 cells incubated for 24 hrs by Western blotting; type: functional, cell-based
[14] = tested on: NCI-H460; experiment: Down regulation of cyclin A2 expression in human NCI-H460 cells incubated for 24 hrs by Western blotting; type: functional, cell-based
[15] = tested on: MCF7; experiment: Induction of c-Jun protein accumulation in human MCF7 cells incubated for 24 hrs by Western blotting; type: functional, cell-based
[16] = Cytotoxicity against mouse RAW264.7 cells; type: cell-based
Summary of the method: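 RAW264.7 cells stimulated with LPS/IFNγ and compound-treated in parallel with the NO assay; CC50 taken as concentration giving 50% inhibition of cell growth. Mean of at least three experiments, each in duplicate.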

[17] = tested on: Transmissible gastroenteritis virus; experiment: Antiviral activity against Transmissible gastroenteritis virus infected in ST cells pre-treated 2 hrs before virus infection measured 6 hrs post virus infection by immunofluorescent assay; type: functional, organism-based; conditions: Alphacoronavirus 1, ST
Summary of the method: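 ST cells, with or without 2 h compound pretreatment (10 concentrations), infected with TGEV at MOI 10. Immunofluorescence with anti-spike and anti-nucleocapsid antibodies at 6 hpi. EC50 from dose–response curves, mean of at least three experiments, each in duplicate.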

[18] = tested on: NUGC-3; experiment: Growth inhibition of human NUGC3 cells; type: functional
Summary of the method: (§4)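 Cells seeded per well: NUGC-3 4500, HONE-1 6000, MCF-7 6500, NCI-H460 2500, HepG2 10000, A549 5000; A549 grown in RPMI 1640 with 2 g/L NaHCO₃, 2 mM L-glutamine and 10% FBS. GI₅₀ = concentration giving 50% growth inhibition, mean of at least three experiments each in duplicate. Paclitaxel served as positive control.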

[19] = tested on: MCF7; experiment: Growth inhibition of human MCF7 cells; type: functional; summary of the method: as §4
[20] = tested on: A549; experiment: Growth inhibition of human A549 cells; type: functional; summary of the method: as §4
[21] = tested on: HepG2; experiment: Growth inhibition of human HepG2 cells; type: functional; summary of the method: as §4
[22] = tested on: Mus musculus; experiment: Toxicity in Nu-Foxn1'nu mouse assessed as effect on motor coordination at 10 mg/kg, po administered once daily on day 1 to 10, day 15 to 19 and day 22 to 26 measured during day 58 to 61 post dose by rotarod test; type: organism-based; set-up: dose 10 mg/kg, route oral; conditions: in vivo
Summary of the method: (§5)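 Male nude mice already used in the A549 xenograft study (oral dosing, vehicle 25% DMA + 75% PEG400). Groups: vehicle (n = 8), 5 mg/kg (n = 7), 10 mg/kg (n = 8), plus untreated nontumor mice (n = 5). Rota-rod training on day 58, testing on days 59–61, rod accelerating 2 to 30 rpm over 300 s. Read-out was latency to fall, 300 s cutoff.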

[23] = tested on: Mus musculus; experiment: Toxicity in Nu-Foxn1'nu mouse assessed as effect on motor coordination at 5 mg/kg, po administered once daily on day 1 to 10, day 15 to 19 and day 22 to 26 measured during day 58 to 61 post dose by rotarod test; type: organism-based; set-up: dose 5 mg/kg, route oral; conditions: in vivo; summary of the method: as §5
[24] = tested on: Rattus norvegicus; experiment: Antiinflammatory activity against Sprague-Dawley rat assessed as reduction in carrageenan-induced hind paw edema at 5 mg/kg, ip; type: functional; set-up: scale not given: the % may be the effect or the level left; conditions: route intraperitoneal
Summary of the method: (§6)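 Female Sprague−Dawley rats (193−214 g, 8−9 weeks, n = 5) dosed ip 1 h before subplantar injection of 100 μL 1% carrageenan in saline into the left hind paw. Vehicle group received DMSO (100 μL); indomethacin served as positive control. Inhibition of 30% or more counted as significant.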

[25] = tested on: Rattus norvegicus; experiment: Antiinflammatory activity against Sprague-Dawley rat assessed as reduction in carrageenan-induced hind paw edema at 3 mg/kg, ip; type: functional; set-up: scale not given: the % may be the effect or the level left; conditions: route intraperitoneal; summary of the method: as §6
[26] = tested on: Mus musculus; experiment: Toxicity in human A549 cells xenografted Nu-Foxn1'nu mouse assessed as incidence of overt toxicity at 10 mg/kg, po administered once daily on day 1 to 10, day 15 to 19 and day 22 to 26; type: organism-based; set-up: dose 10 mg/kg, route oral; conditions: in vivo
Summary of the method: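 Four-week-old male nude mice given 10 million A549 cells subcutaneously in the right flank. At ~60 mm³, randomised to vehicle (25% DMA + 75% PEG400) or oral gavage once daily (n = 8). Mice monitored for overt adverse signs, with body weight tracked.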

[27] = tested on: A549; experiment: Antitumor activity against human A549 cells xenografted in Nu-Foxn1'nu mouse assessed as reduction in tumor volume at 10 mg/kg, po administered once daily on day 1 to 10, day 15 to 19 and day 22 to 26; type: functional; set-up: scale not given: the % may be the effect or the level left
Summary of the method: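 Four-week-old male nude mice received 10 million A549 cells sc in the right flank. At ~60 mm³ tumours, mice were randomised (n = 8) and dosed by oral gavage in 25% DMA + 75% PEG400. Volume = a×b²/2. T/C (%) computed from day 1 and day 60 volumes versus vehicle.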

Molecule `CCN1Cc2c(c3ccc(OC)cc3c3cc(OC)c(OC)cc23)C(O)C1` (configuration not stated) has a bioavailability [1] of 63.5%, a Tmax [2] of 0.3 h and a half-life [3] of 11.8 h. For the same molecule, the Vd [4] was 2.7 L/kg, the clearance [5] was 51.8 mL/min/kg and the solubility [6] was “soluble”. For the same molecule, the Activity [7] was “Active”, the Activity [8] was “Active” and the Activity [9] was “Active”. The Activity [10] was “Active”, the Activity [11] was “Active” and the Activity [12] was “Active”. The Activity [13] was “Active”, the Activity [14] was “Active” and the Activity [15] was “Active”. It also gave a CC50 [16] of 240 nM, an EC50 [17] of 40 nM and a GI50 [18] of 30 nM. For the same molecule, the GI50 [19] was 40 nM, the GI50 [20] was 20 nM and the GI50 [21] was 40 nM. The Activity [22] was “Non-toxic”, the Activity [23] was “Non-toxic” and the Activity [24] was >60%. The Activity [25] was >60%, the Activity [26] was “Non-toxic” and the Activity [27] was 61%.

From ChEMBL document CHEMBL2177013, “Synthesis and biological evaluation of tylophorine-derived dibenzoquinolines as orally active agents: exploration of the role of tylophorine e ring on biological activity” (J Med Chem, 2012)
